This is a sample that favours compounds with a hit; in the whole collection about 4.9% have one here.
APP 5'UTR act = activators of APP 5'UTR luciferase reporter, primary screen, SH-SY5Y cells; activation, % at 2 µM; SH-SY5Y APP 5'UTR luciferase reporter, luminescence; zero percent = DMSO vehicle wells; hit rate 1% among 190,000; AID 1276, 2008;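 active means activation above a set limit, based on mean plus 3 SD of controls, cut at about 140% in these data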
STAT1 act-1 = STAT1 signaling activators, primary screen, cell-based, HTS, luciferase reporter; activation (% of control), % at 5.5 µM; NIH 3T3 STAT1-luciferase reporter, IFN-gamma, luminescence; 100% = IFN-gamma alone, no compound; hit rate 2.6% among 200,000;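 active means activation above the screen-wide mean activation plus 3 SD, cut at about 130% in these data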;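 further: raw ratio to IFN-gamma control signal so 100% means no change and 0% no light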
STAT3 act-1 = IL-6 driven STAT3 reporter potentiators, primary screen, U3A cells, luciferase, luminescence, MLSCN library; IL-6 STAT3-luciferase reporter; 100% = signal with IL-6 EC80 alone; activation (% of control), % at 5.6 µM; hit rate 0.91% among 190,000; AID 871, 2007;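 active means activation above the screen-wide mean of compound activation plus 3 SD, cut at about 130% in these data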;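 further: 0% = background luminescence of wells with medium and substrate only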
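Test system: human U3A cells carrying STAT3-luciferase construct; control set: IL-6-only wells as 100% reference; timing: compound pre-incubation 1 h before IL-6, then 6 h stimulation at 37 °C; also added: IL-6 stimulus at 33 ng/mL final; evaluation: % activation versus median of IL-6-stimulated wells; detection: reporter luminescence signal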
STAT1 blocker = STAT1 signaling inhibitors, primary screen, cell-based, HTS, luciferase reporter; NIH 3T3 STAT1-luciferase reporter, IFN-gamma, luminescence; inhibition, % at 5.5 µM; hit rate 0.35% among 200,000; AID 920, 2007;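 active means inhibition above a set limit, the mean inhibition across all tested compounds plus 3 SD, cut at about 34% in these data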;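 further: 0% = IFN-gamma with DMSO and 100% = IFN-gamma with 300 µM nifuroxazide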
NF-kB neuron act = activators of NF-kB expression in neurons, primary screen, cell-based, HTS; human neuronal cells, NF-kB reporter expression; stronger effect = higher value; fold change at 12.5 µM; hit rate 1.6% among 190,000; AID 1239, 2008; in the data active means fold change above about 3.3
STAT3 blocker = IL-6 driven STAT3 reporter inhibitors, primary screen, U3A cells, luciferase, luminescence, MLSCN library; hit rate 0.89% among 190,000; AID 862, 2007; inhibition, % at 5.5 µM; IL-6 STAT3-luciferase reporter; host cell line lacks STAT1;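 active means inhibition above the mean inhibition across all screened compounds plus 3 SD, cut at about 44% in these data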;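 further: 0% = DMSO only wells and 100% = 100 µM nifuroxazide control wells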
STAT3 act-2 = STAT3 reporter potentiators, retest of hits, confirmation, U3A cells, luciferase, luminescence. shares compounds with STAT3 act-1. IL-6 potentiation; U3A cells lack STAT1; 100 means same as IL-6 alone. potentiation (% of control), % at 5.7 µM. hit rate 64% among 1,200. AID 1267, 2008;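 active means percent activation of the STAT3 luciferase reporter above a set limit taken from the earlier primary screen, cut at about 130% in these data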;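 further: 0% = background signal of medium plus substrate and 100% = median of IL-6 with DMSO wells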
NFkB act 2 = NF-kB reporter activators in human cells, counter-screen for STAT3 activator project; shares compounds with STAT3 act-1; NF-kappaB reporter activation; activation (% of control), % at 5.7 µM; hit rate 11% among 1,200; AID 1309, 2008; in the data active means activation above about 120%;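 further: reporter induced by TNF-alpha stimulation; 100% = median of stimulated DMSO wells and 0% = no signal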
STAT1 act-2 = STAT1 reporter activators, IFN-gamma induced, counter-screen for STAT3 activator project, cell-based, NIH 3T3, luciferase luminescence; activation (% of control), % at 5.7 µM; shares compounds with STAT3 act-1; hit rate 13% among 1,200; AID 1318, 2008; NIH 3T3 STAT1-luciferase reporter;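 active means activation above the solvent-only control well mean plus 3 SD, set per screening run, cut at about 120% in these data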;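 further: 100% = IFN-gamma with DMSO median signal so 100% means no change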
The depositor's hits bear a star.

CCOC(=O)C1(Cc2ccc(OC)cc2)CCN(C(=O)c2cc3ccccc3[nH]2)CC1 was read as APP 5'UTR act 56.7, STAT1 act-1 119.6, STAT3 act-1 156.5*, STAT1 blocker -20.2, NF-kB neuron act 1.46, STAT3 blocker -68.3, STAT3 act-2 147.5*, NFkB act 2 109.2 and STAT1 act-2 116.6.
Screening COc1cccc(Nc2n[nH]c(=S)s2)c1 returned APP 5'UTR act 13.7, STAT1 act-1 97.9, STAT3 act-1 96.7, STAT1 blocker 2.4, NF-kB neuron act 1.17 and STAT3 blocker 3.3.
`COc1ccc(CCN(C)C(=S)NC(=O)c2ccc(F)cc2Cl)cc1OC` gave APP 5'UTR act 4.3, STAT1 act-1 92.5, STAT3 act-1 98.8, STAT1 blocker 6.7, NF-kB neuron act 1.1 and STAT3 blocker 8.1.
Screening CCOC(=O)c1cnn(-c2nc3c(C)cccc3s2)c1C returned APP 5'UTR act 7.4, STAT1 act-1 98.1, STAT3 act-1 151.5*, STAT1 blocker 2.0, NF-kB neuron act 1.45, STAT3 blocker -61.7, STAT3 act-2 130.2, NFkB act 2 101.2 and STAT1 act-2 102.0.
`Cc1coc(NC(=O)CSc2nc(-c3ccc(Cl)cc3)cc(C(F)(F)F)c2C#N)n1` gave APP 5'UTR act 20.4, STAT1 act-1 100.0, STAT3 act-1 137.7*, STAT1 blocker 0.0, NF-kB neuron act 1.04, STAT3 blocker -36.6, STAT3 act-2 130.4, NFkB act 2 104.5 and STAT1 act-2 102.6.
`O=C(O)C(Cc1cc2ccccc2[nH]1)N1C(=O)C2CC=C(Cl)CC2C1=O` (stereo not drawn) gave APP 5'UTR act 2.0, STAT1 act-1 95.8, STAT3 act-1 141.5*, STAT1 blocker 4.6, NF-kB neuron act 1.02, STAT3 blocker -44.0, STAT3 act-2 134.9*, NFkB act 2 101.6 and STAT1 act-2 95.4.
COc1ccc(C(=O)C2CCCN(Cc3c[nH]c4ccccc34)C2)c(OC)c1 (stereo not drawn) was read as APP 5'UTR act -8.4, STAT1 act-1 89.6, STAT3 act-1 142.5*, STAT1 blocker 9.9, NF-kB neuron act 1.13, STAT3 blocker -43.6, STAT3 act-2 141.1*, NFkB act 2 104.0 and STAT1 act-2 99.9.
For CC1Cc2ccccc2N1C(=O)CO/N=C/c1ccc(OC(F)F)cc1 (stereo not drawn) the results were APP 5'UTR act 1.3, STAT1 act-1 96.6, STAT3 act-1 106.5, STAT1 blocker 5.9, NF-kB neuron act 1.16 and STAT3 blocker -10.7.
`Cc1ccc(C(=O)Nc2c(C)cc(-c3ccccc3)oc2=O)cc1` gave APP 5'UTR act 5.4, STAT1 act-1 106.3, STAT3 act-1 98.7, STAT1 blocker -8.8, NF-kB neuron act 1.15 and STAT3 blocker 5.2.
For O=C(Nc1ccc(Cl)cc1C(=O)N1CCOCC1)c1cccc([N+](=O)[O-])c1 the results were APP 5'UTR act 9.0, STAT1 act-1 107.4, STAT3 act-1 105.3, STAT1 blocker -8.2, NF-kB neuron act 1.36 and STAT3 blocker -7.6.
`Cc1cccc(Nc2nc(N3CCCC3)nc(N3CCCC3)n2)c1` gave APP 5'UTR act 8.2, STAT1 act-1 88.5, STAT3 act-1 86.4, STAT1 blocker 12.5, NF-kB neuron act 1.5 and STAT3 blocker 18.0.
Screening O=C(Nc1cc(C(F)(F)F)ccc1N1CCOCC1)C1Cc2ccccc2CN1C(=O)c1ccco1 (stereo not drawn) returned APP 5'UTR act -3.5, STAT1 act-1 102.8, STAT3 act-1 139.3*, STAT1 blocker -3.1, NF-kB neuron act 0.73, STAT3 blocker -43.5, STAT3 act-2 129.9, NFkB act 2 104.4 and STAT1 act-2 91.5.
For COc1ccc(CN2CCN(S(=O)(=O)c3ccc(C)cc3)CC2)cc1Br the results were APP 5'UTR act -6.9, STAT1 act-1 101.3, STAT3 act-1 144.1*, STAT1 blocker -1.4, NF-kB neuron act 1.42, STAT3 blocker -57.8, STAT3 act-2 136.7*, NFkB act 2 108.3 and STAT1 act-2 106.7.
Screening Cc1nn(C(=O)c2ccco2)c(C)c1Br returned APP 5'UTR act 2.6, STAT1 act-1 97.4, STAT3 act-1 96.9, STAT1 blocker 2.9, NF-kB neuron act 1.16 and STAT3 blocker 3.9.
Cc1cccc(C2c3[nH]c4ccccc4c3CCN2C(=O)c2ccc(=O)[nH]c2)n1 (stereo not drawn) was read as APP 5'UTR act -12.5, STAT1 act-1 104.2, STAT3 act-1 143.2*, STAT1 blocker -6.6, NF-kB neuron act 0.79, STAT3 blocker -41.0, STAT3 act-2 120.1, NFkB act 2 100.8 and STAT1 act-2 99.2.
`O=C(Cc1c[nH]c2ccccc12)NCc1ccc2c(c1)OCO2` gave APP 5'UTR act 8.2, STAT1 act-1 111.2, STAT3 act-1 137.9*, STAT1 blocker -12.2, NF-kB neuron act 1.2, STAT3 blocker -40.2, STAT3 act-2 137.0*, NFkB act 2 100.3 and STAT1 act-2 99.3.
Screening N#Cc1cn(CC(=O)O)c2ccccc12 returned APP 5'UTR act 2.5, STAT1 act-1 88.7, STAT3 act-1 139.8*, STAT1 blocker 12.3, NF-kB neuron act 1.18, STAT3 blocker -41.1, STAT3 act-2 139.8*, NFkB act 2 102.1 and STAT1 act-2 91.7.
COc1ccc(C(=O)CNc2ccc3ccccc3c2)cc1 was read as APP 5'UTR act 18.1, STAT1 act-1 121.3, STAT3 act-1 142.2*, STAT1 blocker -24.5, NF-kB neuron act 1.15, STAT3 blocker -43.5, STAT3 act-2 131.5, NFkB act 2 111.6 and STAT1 act-2 111.5.
CCOc1ccc(OCCCCn2ccnc2)cc1 was read as APP 5'UTR act 28.7, STAT1 act-1 100.7, STAT3 act-1 101.9, STAT1 blocker -0.8, NF-kB neuron act 1.01 and STAT3 blocker 6.5.
COc1cc(C(C[N+](=O)[O-])c2c(C)[nH]c3ccccc23)cc(OC)c1OC (stereo not drawn) was read as APP 5'UTR act 4.7, STAT1 act-1 87.3, STAT3 act-1 141.7*, STAT1 blocker 14.2, NF-kB neuron act 1.03, STAT3 blocker -48.5, STAT3 act-2 126.0, NFkB act 2 98.2 and STAT1 act-2 91.8.

Screening results: PubChem, several laboratories
